Most compounds without a hit are left out; they make up all but 2.3% or so of the library.
sdo1 growth – compounds rescuing growth of sdo1-depleted yeast, bone marrow failure model. S. cerevisiae sdo1-depleted JHY4D growth rescue, OD600 30 h; active compounds read high; pdr5 snq2 efflux-pump mutant strain. AID 817. actives 0.21% (n = 140,000). z-score at 10 µM;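 active = z-score above 3 at both the 24 hr and the 30 hr optical density reads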
Insulin prom up – MIN6 insulin promoter up-regulation | actives 0.3% (n = 190,000) | MIN6 insulin promoter-GFP reporter, high-content imaging; active compounds read high | z-score at 5 µM;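 active = z-score above 3 at 5 µM with at least 500 cells counted in the well; inconclusive = wells under 500 cells, flagged as cytotoxic or low count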
ABCB1 inh – human ABCB1 inhibition, ABCG2 as counter-screen; P08183; CCRF-Adr cells, JC-1 efflux, flow cytometry; inhibition, % at 6.6 µM; actives 0.067% (n = 190,000); AID 1326; in the data active = inhibition above about 40%;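 note: higher value means more JC-1 retained so stronger ABCB1 efflux block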
Target sequence (P08183 whole entry, looked up): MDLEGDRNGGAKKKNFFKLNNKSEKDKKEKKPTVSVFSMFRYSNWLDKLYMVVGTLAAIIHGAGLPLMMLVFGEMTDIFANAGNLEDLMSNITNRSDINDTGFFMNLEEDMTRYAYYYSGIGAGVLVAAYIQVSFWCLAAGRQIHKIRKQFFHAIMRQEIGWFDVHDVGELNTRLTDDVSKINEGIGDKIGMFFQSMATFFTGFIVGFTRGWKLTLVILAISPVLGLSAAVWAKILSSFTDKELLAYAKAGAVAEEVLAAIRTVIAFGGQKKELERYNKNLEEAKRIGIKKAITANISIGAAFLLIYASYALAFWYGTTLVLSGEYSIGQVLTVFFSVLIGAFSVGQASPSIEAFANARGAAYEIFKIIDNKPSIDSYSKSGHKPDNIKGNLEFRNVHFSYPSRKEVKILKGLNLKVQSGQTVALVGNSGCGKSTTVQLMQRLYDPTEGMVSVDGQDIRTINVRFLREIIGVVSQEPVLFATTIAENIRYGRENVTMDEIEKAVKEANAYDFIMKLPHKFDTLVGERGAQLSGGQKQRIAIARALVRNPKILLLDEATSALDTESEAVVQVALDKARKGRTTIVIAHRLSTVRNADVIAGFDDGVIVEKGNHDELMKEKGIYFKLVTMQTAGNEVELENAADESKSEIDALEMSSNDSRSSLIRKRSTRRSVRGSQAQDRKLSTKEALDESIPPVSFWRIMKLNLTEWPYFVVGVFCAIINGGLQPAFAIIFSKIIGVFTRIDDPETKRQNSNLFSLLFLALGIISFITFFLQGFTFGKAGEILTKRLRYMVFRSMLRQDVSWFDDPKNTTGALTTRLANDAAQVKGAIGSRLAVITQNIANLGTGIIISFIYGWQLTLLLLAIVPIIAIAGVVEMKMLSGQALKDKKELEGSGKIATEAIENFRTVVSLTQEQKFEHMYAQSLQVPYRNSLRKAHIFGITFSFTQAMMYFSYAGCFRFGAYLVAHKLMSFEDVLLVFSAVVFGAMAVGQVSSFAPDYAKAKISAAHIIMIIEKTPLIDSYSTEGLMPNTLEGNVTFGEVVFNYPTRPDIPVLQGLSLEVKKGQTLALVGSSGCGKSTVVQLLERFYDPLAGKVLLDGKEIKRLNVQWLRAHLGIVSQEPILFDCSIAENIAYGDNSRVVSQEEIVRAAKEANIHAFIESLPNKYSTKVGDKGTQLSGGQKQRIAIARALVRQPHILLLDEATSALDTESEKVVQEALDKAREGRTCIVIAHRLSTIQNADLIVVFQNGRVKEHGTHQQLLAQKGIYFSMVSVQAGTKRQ
ROMK mod – modulators of human ROMK potassium channel. Tet-inducible ROMK, thallium flux fluorescence; actives lie on both sides. actives 2% (n = 130,000). AID 1918. B-score at 10 µM;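 active = signal ratio slope over the read window, or its plate-corrected B-score, at least 3 SD from the plate mean, either direction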;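 note: B-score of the F/F0 ratio slope over 7 to 12 s after thallium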
Autophagy mod – modulators of autophagy; MEF GFP-LC3 puncta imaging; test concentration mostly 10 µM; calls only at 10 µM (by protocol); actives 0.98% (n = 190,000);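 active = percentage of spot-positive cells more than 3 SD above its plate mean, without a fluorescence outlier flag or 80% toxicity; inconclusive = no clear call, values can overlap the other calls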
ABCG2 inh – human ABCG2 inhibition, ABCB1 as counter-screen; inhibition, % at 6.6 µM; actives 0.1% (n = 190,000); IgMXP3 cells, JC-1 efflux, flow cytometry;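 active = inhibition above 80%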
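Read-out basis: Efflux inhibition in percent versus controls | Test system: ABCG2 IgMXP3 and barcoded ABCB1 CCRF-Adr cell mix | Quantity: 3 million cells/mL in well | Schedule: 10 min at 25 °C | Control set: Nicardipine as high control, DMSO as low control | Reagent: JC-1 as fluorescent efflux pump substrate | Signal: Flow cytometry of retained JC-1 fluorescence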
ROMK retest – confirmation of human ROMK potassium channel modulators. shares compounds with ROMK mod. ROMK thallium flux, fluorescence ratio; active compounds read low. normalized thallium flux (F/F0 slope) at 10 µM. actives 54% (n = 3,000). AID 1917;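 active = Flux at 10 µM at least 3 SD below or above vehicle control mean in one or both replicates; inconclusive = no clear call, values can overlap the other calls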
Hits are given with their value; . = inactive; ? = inconclusive; / = no result given; + = active, no number.

SMILES	sdo1 growth	Insulin prom up	ABCB1 inh	ROMK mod	Autophagy mod	ABCG2 inh	ROMK retest
OCCCC1CCCN(Cc2cn[nH]c2-c2ccc(F)cc2F)C1 (stereo not drawn)	/	.	.	.	.	.	/
COc1ccc(C(=O)/C(=C\c2ccco2)N2C=CC=CC2=C(C#N)C#N)cc1	.	.	.	/	.	.	0.0382
Cn1c(C2CCCCC2)nc2c1c(=O)[nH]c(=O)n2Cc1ccccc1	/	.	.	3.2	.	.	0.098
CCCCCCOC(=O)C[N+](C)(C)CCOC1CC2CCC1(C)C2(C)C (stereo not drawn)	.	?	.	/	.	.	0.045
O=C(CN(c1ccc(F)cc1)S(=O)(=O)c1ccccc1)NCCSC1CCCCC1	.	.	.	.	.	.	/
CCCCCc1ccc(OCCCC[n+]2cccc(C)c2)c(CCCCC)c1	/	?	.	.	.	.	/
Cc1cc(NC(=O)CN(C)C)c([N+](=O)[O-])cc1C	/	.	.	.	.	.	/
CCCN1C(=O)/C(=C/c2ccncc2)SC1=S	.	.	.	-2.84	.	.	0.0444
CC(C)CCNC(=O)C(CC(C)C)N(Cc1ccc2c(c1)OCO2)C(=O)c1snc(C(N)=O)c1N (stereo not drawn)	/	.	.	/	.	.	?
O=C1Nc2ccccc2C12OCC(COc1ccc(Cl)cc1)O2 (stereo not drawn)	.	.	.	.	.	.	/
COC(=O)[C@@]1(Cc2ccc(F)cc2)[C@H]2c3cc(C(=O)N4CCCC4)n(CCc4ccc(O)c(O)c4)c3C[C@H]2CN1C(=O)c1ccccc1	.	.	.	.	.	.	?
Cn1c(C(=O)NCCN2CCOCC2)cc2c(=O)n(C)c3ccccc3c21	.	.	.	/	.	.	/
COc1cc(C(=O)NNC(=O)Nc2ccc([N+](=O)[O-])cc2)cc(OC)c1OC	/	.	.	.	.	.	/
Cc1ccc(NC(=O)COc2ccccc2CNC(C)(C)CC(C)(C)C)cc1	.	.	.	-3.58	.	.	0.05
CC1=NNC(=O)C1C(c1cccc(O)c1)C(C#N)C#N (stereo not drawn)	/	.	/	-2.4	/	/	.
Cc1ccc([N+](=O)[O-])cc1S(=O)(=O)NCCc1c(C)[nH]c2c(C)cccc12	.	.	.	.	.	.	/
S=C(NCc1ccc2c(c1)OCO2)NC1CC1	/	.	.	-19	.	.	.
NC(=O)CSc1nnc(SCc2ccc(F)cc2)s1	/	.	.	.	.	.	/
COc1ccc(C2C3=C(Nc4ncnn42)c2ccccc2CCC3)cc1 (stereo not drawn)	.	.	.	/	.	.	/
Cc1ccc(C(=O)NNC(=S)Nc2cccc(Cl)c2Cl)cc1[N+](=O)[O-]	.	/	.	4.31	.	.	.
Cc1[nH][nH]c(=O)c1C=NCc1ccc(Cl)cc1	/	.	.	.	.	.	/
COc1ccccc1CN1C[C@@H]2C[C@@H](c3ccc(C)c(C)c3)N3CCC[C@@]23C1=O	/	.	.	.	.	.	/
O=C(NNS(=O)(=O)c1cccc(Cl)c1Cl)c1cccc(S(=O)(=O)N2CCOCC2)c1	.	.	.	/	.	.	/
COCCSc1ccccc1C(=O)N1CCCC(C)C1 (stereo not drawn)	/	.	.	.	.	.	/
CCCc1ccc(OC(=O)c2ccc(O)cc2Cl)cc1	/	.	.	.	.	.	/
SMILES	sdo1 growth	Insulin prom up	ABCB1 inh	ROMK mod	Autophagy mod	ABCG2 inh	ROMK retest
Cc1ccn2c(-c3csc(NCc4ccccc4)n3)c(C)nc2c1	.	/	.	-4.68	.	.	0.06
CC1(C)CC(CC(=O)O)(c2ccccc2)CCO1 (stereo not drawn)	.	.	.	/	.	.	.
Cc1ccc2cc(CN(CC3CCCO3)C(=S)NCc3ccco3)c(=O)[nH]c2c1C (stereo not drawn)	.	.	.	/	.	.	.
CCOc1ccc(C2CC(c3c(O)c4ccccc4oc3=O)=NN2c2ccccc2)cc1OC (stereo not drawn)	/	/	.	-6.6	+	.	0.028
NS(=O)(=O)c1ccc(CNC(=O)CCSCCC(=O)NCc2ccc(S(N)(=O)=O)cc2)cc1	/	/	.	.	.	.	/
COc1ccccc1N1N=C(C(=O)c2ccccc2)C2C(=O)N(c3ccc(Br)cc3)C(=O)C21 (stereo not drawn)	/	/	/	/	/	/	0.065
O=C(NCCCn1ccnc1)c1ccc(S(=O)(=O)N2CCOCC2)cc1	/	.	.	.	.	.	/
N#CC(C#N)=C1C=CC=CN1/C(=C\c1ccco1)C(=O)c1ccccc1	.	.	.	-6.04	.	.	0.0358
CSc1nc2ccccc2cc1/C=C(\C#N)c1ccccc1	.	.	.	/	.	.	/
COc1cc(C2C3=C(Nc4ncnn42)c2ccccc2CC3)cc(OC)c1OC (stereo not drawn)	.	.	.	3.9	.	.	.
CCC(=O)Nc1cccc(C(=O)/C=C/c2cccs2)c1	/	.	.	.	.	.	0.0686
O=c1cc2c(nn1Cc1ccccc1)-c1ccccc1CC2	/	.	.	.	.	.	/
Cc1cc2nnc(SCC(=O)Nc3cccc(S(=O)(=O)N4CCOCC4)c3)n2c2ccccc12	.	.	.	/	.	.	.
c1ccc(CSc2ccc(-c3cccnc3)nn2)nc1	/	.	.	.	.	.	/
CC1=CC(C)(C)N=C(Nc2nc(C)c3cc(C)cc(C)c3n2)N1	/	.	.	-3.94	.	.	0.0489
CC(=O)NCCOc1nc(N2CCCCC2)nc(N2CCCCC2)n1	/	.	.	.	.	.	/
COc1ccc(/C=C/C(=O)Nc2ccc(OC)cc2[N+](=O)[O-])cc1	.	.	.	/	.	.	/
Cc1ccc(OCCCC(=O)NCc2ccco2)cc1	.	.	.	/	.	.	/
Oc1c(Cl)cc(Cl)cc1C=Nc1ccc(Br)cc1	.	.	.	/	.	.	/
Cc1ccccc1NC(=O)CS(=O)(=O)c1cn(CC(=O)N2CCOCC2)c2ccccc12	/	.	.	1.97	.	.	.
O=C(Nc1cccc(S(=O)(=O)c2cccc(NC(=O)C3CC3)c2)c1)C1CC1	.	.	.	.	.	.	.
C/C(=C\C(=O)c1ccccc1)Nc1ccc(N2CCOCC2)cc1	.	.	.	/	.	.	/
CCCC(C(=O)NC1CCCC1)N(Cc1cccs1)C(=O)c1snc(C(N)=O)c1N (stereo not drawn)	.	.	.	/	.	.	.
Cc1cc(C)nc(Nc2n[nH]c(-c3ccccc3Br)n2)n1	.	.	.	/	.	.	/
CC(C)S(=O)(=O)c1csc(NC(=O)Nc2ccc(Cl)cc2)c1	/	.	/	/	/	/	/
O=c1c2oc3nc4c(cc3c2ncn1CCCc1ccccc1)CCCC4	/	.	/	/	/	/	/
CCc1ccc2c(c1)cc(CN(C(=S)Nc1ccccc1C)C1CC1)c1nnnn12	.	.	.	/	.	.	/
COc1cc(NCCCCCCCN)c2ncccc2c1	.	/	.	-5.1	.	.	0.062
CCOC(=O)/C(=C/Nc1ccc(F)cc1)[N+](=O)[O-]	/	.	/	.	/	/	/

Screening results from PubChem.
